Source: PubChem BioAssay
Only some compounds are listed: those with a hit (about 2.2% of all), similar ones and a draw of the others.
Apaf-1 inh: human Apaf-1 inhibition; inhibition, % at 20 µM; reconstituted apoptosome caspase-3 activity, DEVD-Rh110 fluorescence; 0.71% of 330,000 active; O14727; active = inhibition of at least 40% at 20 µM
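Material: cell-free apoptosome with Apaf-1, procaspase-3 and caspase-9; Buffer or medium: Hepes pH 7.5 with detergent and BSA; Reagent: cytochrome c trigger plus (Z-DEVD)2-Rh110 caspase-3 substrate; Times: compound with Apaf-1, dATP, procaspase-3 30 min, then 50 min reaction, room temperature; Technique: Rh110 fluorescence intensity.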
UBC13 polyUb: inhibitors of human UBC13 polyubiquitin chain formation | TR-FRET | inhibition, % at 20 µM | 0.47% of 330,000 active | AID 485273; in the data active = inhibition above about 45%, passing the limit was not always enough
Target sequence (P61088 whole entry, looked up): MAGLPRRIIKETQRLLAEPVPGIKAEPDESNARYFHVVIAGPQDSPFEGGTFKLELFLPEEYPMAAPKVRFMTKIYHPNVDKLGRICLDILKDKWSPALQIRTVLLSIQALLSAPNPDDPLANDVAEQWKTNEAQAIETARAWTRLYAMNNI
Rin1 Abl inh: blocks binding of human Rin1 to Abl; inhibition, % at 7.35 µM; 0.4% of 360,000 active; TR-FRET Rin1/Abl binding, biochemical; P00519+Q13671; in the data active = inhibition above about 5%, passing the limit was not always enough
PAD4 FP inh: blocks human protein arginine deiminase 4; Q9UM07; recombinant PAD4, RCA probe fluorescence polarization; inhibition, % at 6.36 µM; 0.41% of 330,000 active;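 active = percent inhibition above a cutoff equal to the mean of all tested compounds plus 3 SD, cut at about 15% in these data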
SUMO HTRF inh: SUMOylation inhibition; P63279; HTRF SUMOylation assay, SAE1/SAE2 + UBC9, in vitro; inhibition, % at 35 µM; 0.36% of 290,000 active; AID 2006; in the data active = inhibition above about 50%, passing the limit was not always enough
Target sequence (P63279 whole entry, looked up): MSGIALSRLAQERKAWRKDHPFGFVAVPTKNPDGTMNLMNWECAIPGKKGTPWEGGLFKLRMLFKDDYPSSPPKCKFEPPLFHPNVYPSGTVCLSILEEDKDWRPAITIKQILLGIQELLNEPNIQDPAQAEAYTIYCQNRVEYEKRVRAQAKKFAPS
GSTO1 inh: counter-screen for RBBP9 inhibitors: inhibitors of human GSTO1. P78417. 1.1% of 300,000 active. inhibition, % at 5.96 µM. recombinant GSTO1, activity-based probe fluorescence polarization;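 active = inhibition above the campaign mean inhibition plus 3 SD, cut at about 35% in these data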
Target sequence (P78417 whole entry, looked up): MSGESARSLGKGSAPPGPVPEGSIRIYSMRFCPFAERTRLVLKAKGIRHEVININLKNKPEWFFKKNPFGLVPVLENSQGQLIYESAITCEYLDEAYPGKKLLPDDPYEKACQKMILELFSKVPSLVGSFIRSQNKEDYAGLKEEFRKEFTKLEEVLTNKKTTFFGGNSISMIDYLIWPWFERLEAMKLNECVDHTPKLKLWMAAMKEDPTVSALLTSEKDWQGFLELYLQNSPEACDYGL
Large screens that a line does not name were inactive.

CCc1ccc(-n2nc3cc(C)c(N)cc3n2)cc1	GSTO1 inh 36
C#CCOc1ccc(/C=C2/C(=O)N(c3ccc(S(N)(=O)=O)cc3)N=C2C)cc1OC	none (no result: Apaf-1 inh, UBC13 polyUb, PAD4 FP inh, SUMO HTRF inh, GSTO1 inh)
Cc1cccc(NC(=O)CN2C(=O)S/C(=C\c3cccn3-c3cccc(C(=O)O)c3)C2=O)c1	none
Cc1ccc2c(c1)sc[n+]2Cc1ccccc1	PAD4 FP inh 21.9
COc1ccc(-c2ccc3nncn3c2)cn1	none (no result: Apaf-1 inh, UBC13 polyUb, PAD4 FP inh, SUMO HTRF inh, GSTO1 inh)
Cc1c(Br)c(O)c(Br)c2sc(=O)oc12	GSTO1 inh 74
COc1cc(/C=C2\C(=O)N(c3ccccc3)N=C2C)ccc1Oc1ccc([N+](=O)[O-])cc1[N+](=O)[O-]	PAD4 FP inh 44.1 (no result: Apaf-1 inh, UBC13 polyUb, SUMO HTRF inh)
COc1ccc(OCc2cc(C(=O)NCC(C)Oc3cccnc3)no2)c(Cl)c1 (centres undefined)	none
CC(C)(C)OC(=O)NCCCC1=CC2=CC(=O)C(C)(OC(=O)c3ccc(Cl)nc3)C(=O)C2=CO1 (centres undefined)	PAD4 FP inh 25.5 (no result: Rin1 Abl inh, SUMO HTRF inh)
O=C1/C(=C/c2ccco2)Oc2c1ccc(O)c2CN1CCCCC1	SUMO HTRF inh 60.9
CCOc1ccccc1-c1c2cc(O)c(=O)cc-2oc2cc(O)c(O)cc12	Rin1 Abl inh 54.2 (no result: Apaf-1 inh, UBC13 polyUb, PAD4 FP inh, GSTO1 inh)
COc1cc(OC)cc(-c2nnc(Sc3ccc(C=O)cc3[N+](=O)[O-])o2)c1	PAD4 FP inh 26.5 (no result: Rin1 Abl inh)
N#CCc1cnc2ccccc2n1	GSTO1 inh 36 (no result: Apaf-1 inh, UBC13 polyUb)
CCCCn1c(NC(=O)c2ccco2)c(S(=O)(=O)c2ccc(C)cc2)c2nc3ccccc3nc21	SUMO HTRF inh 100.2 (no result: Apaf-1 inh, UBC13 polyUb, PAD4 FP inh, GSTO1 inh)
O=c1[nH]cnc2c1C(c1ccc(Cl)cc1)c1c(nc[nH]c1=O)O2	Rin1 Abl inh 7.7 (no result: PAD4 FP inh, GSTO1 inh)
CCNC(=O)c1ccccc1NC(=O)c1cccc(S(=O)(=O)N2CCOCC2)c1	none
CCOC(=O)c1sc(/N=C/c2c(O)ccc3ccccc23)cc1C	GSTO1 inh 38.8
Cc1cc(C)c(NC(=O)COC(=O)c2ccc([N+](=O)[O-])s2)c(C)c1	none
O=C(Nc1ccc2nc3ccccc3nc2c1)c1ccc(Br)cc1	SUMO HTRF inh 57
O=C(COC(=O)c1ccco1)Nc1nc2c(F)c(F)c(F)cc2s1	none
O=C(O)CN1C(=O)/C(=C\c2cc(Br)ccc2OCc2ccc([N+](=O)[O-])cc2)SC1=S	SUMO HTRF inh 50.7
CCOc1ccc(NC2=C(OC)C(=O)c3ccccc3C2=O)cc1	SUMO HTRF inh 56.6, GSTO1 inh 39.5
CC(OC(=O)c1ccc(CN2CCCC2=O)cc1)C(=O)Nc1ccc(Cl)cc1 (centres undefined)	none (no result: SUMO HTRF inh, GSTO1 inh)
Nc1c(C(=O)N/N=C/c2cccnc2)oc2nc(-c3ccccc3)cc(-c3ccco3)c12	none
COc1cccc(NC(=O)CCCOc2cc(=O)n(C)c3ccccc23)c1	none
OCC(O)C1OC(c2ccco2)OC(CO)C1O (centres undefined)	none (no result: Apaf-1 inh, UBC13 polyUb, PAD4 FP inh, SUMO HTRF inh, GSTO1 inh)
Cc1cc(N2CCN(C)CC2)nc2ccc(NC(=S)N3CCCCCC3)cc12	none
CCN1CCN(c2ccc(NC(=O)CCc3c(C)nc4c(-c5ccccc5)c(C)nn4c3C)cc2)CC1	Apaf-1 inh 48.5
CCc1ccc(S(=O)(=O)/N=C2\C=CC(=O)c3ccccc32)cc1	Apaf-1 inh 55, GSTO1 inh 67 (no result: Rin1 Abl inh, SUMO HTRF inh)
CC(C)NC(=O)N(C)C[C@H]1OCc2cnnn2CCCC(=O)N([C@H](C)CO)C[C@H]1C	none (no result: Apaf-1 inh, UBC13 polyUb, PAD4 FP inh, SUMO HTRF inh, GSTO1 inh)
COc1cc(OC)c2ccc(=O)oc2c1C(CCN1CCCC(C)C1)c1ccc2c(c1)OCO2 (centres undefined)	none
O=C(COC(=O)CCc1c[nH]c(=O)[nH]1)Nc1cccc(Cl)c1	Rin1 Abl inh 11.1
CCN1CCN(CCCNC(=O)c2ccc(/C=C3/Oc4ccccc4N(Cc4cccc(C)c4)C3=O)cc2)CC1	Apaf-1 inh 46.8, UBC13 polyUb 64.0
Cc1cc(NS(=O)(=O)c2ccc(NC(=O)Cc3ccc([N+](=O)[O-])cc3)cc2)nc(C)n1	none (no result: SUMO HTRF inh, GSTO1 inh)
COc1cc(C(=O)Nc2ccc(C(F)(F)F)cc2)ccc1OCC(=O)N1CCOCC1	none (no result: PAD4 FP inh, SUMO HTRF inh, GSTO1 inh)
CCCNC(=O)c1cc(C2CCCN(C(=O)c3ccc(OC)cc3)C2)on1 (centres undefined)	none (no result: Apaf-1 inh, UBC13 polyUb, PAD4 FP inh, SUMO HTRF inh, GSTO1 inh)
NC(=O)c1c(NC(=O)CN2CCOCC2)sc2c1CCC2	none
CC(C)c1ccc2oc(-c3cc(N)ccc3O)nc2c1	none
O=C(NN=C1CCN(Cc2ccccc2)CC1)c1cc2ccccc2cc1O	SUMO HTRF inh 87.1
COc1ccc(OCC(=O)NNC(=S)NC(=O)C2CCCCC2)cc1	none
CCOC(=O)COc1ccc(/C=C2/C(=O)NN(c3ccc(F)cc3)C2=O)cc1OC	none
CCC(C)(C)NC(=O)C1CCCN(S(=O)(=O)c2ccc3c(c2)CC(C)N3C(=O)C2CC2)C1 (centres undefined)	none
CC(=O)Nc1ccc(NC(=O)CC2Nc3cccc4cccc(c34)NC2=O)cc1 (centres undefined)	Apaf-1 inh 96, SUMO HTRF inh inconclusive
Cn1c(C(=O)NCCCN2CCc3ccccc3C2)cc2c(=O)n(C)c3ccccc3c21	UBC13 polyUb 56.1
COc1ccc(C(=O)NCCCN2CCCC2=O)cc1S(=O)(=O)N1CCOCC1	none (no result: Apaf-1 inh, UBC13 polyUb, PAD4 FP inh, SUMO HTRF inh, GSTO1 inh)
CN1CCN(C(=O)c2cccc(-c3ccc4nccn4c3)c2)CC1	none (no result: Apaf-1 inh, UBC13 polyUb, PAD4 FP inh, SUMO HTRF inh, GSTO1 inh)
Cn1c(=O)c2c(nc(CN3CCN(Cc4ccccc4)CC3)n2Cc2cccc(Cl)c2)n(C)c1=O	none
CCOC(=O)c1ccc(N2NC(=O)/C(=C/c3ccc(OC(=O)c4ccco4)c(OC)c3)C2=O)cc1	GSTO1 inh 37.0 (no result: Rin1 Abl inh)
CCOC(=O)N1CCN(C2=C(NS(=O)(=O)c3ccc(C)cc3)C(=O)c3ccccc3C2=O)CC1	Apaf-1 inh 86.2
Cc1nc2ccc(-c3nc4cc(N)ccc4o3)cc2[nH]1	SUMO HTRF inh 52.8
Cc1ccc(C)c(NC(=S)N2CCC(NC(=O)C3CCCCC3)CC2)c1	none
C/C(=N\NC(=O)Cn1nc(C)c([N+](=O)[O-])c1C)c1ccco1	none
C=CCn1c(=O)c2ccccc2n2c(SCC(=O)c3ccccc3)nnc12	GSTO1 inh 35.9
NC(=O)CC(NC(=O)Cc1cccc2ccccc12)c1ccc(NCCc2ccccc2F)c([N+](=O)[O-])c1 (centres undefined)	SUMO HTRF inh 50
Cc1ccc(C(=O)NC(=C(Cl)Cl)S(=O)(=O)c2ccccc2)cc1	GSTO1 inh 39.3
O=C(CSc1nnc2ccccn12)c1ccc(Cl)cc1	GSTO1 inh 36
CC(NC(=O)COC(=O)c1ccc([N+](=O)[O-])s1)c1ccccc1 (centres undefined)	GSTO1 inh 44.5
COc1cccc(C(O)c2ncc(-c3ccc(Cl)cc3)[nH]2)c1 (centres undefined)	none (no result: Apaf-1 inh, UBC13 polyUb, PAD4 FP inh, SUMO HTRF inh, GSTO1 inh)
